Source: article PMC4161670 (Molecular Psychiatry, 2014)
Bridge positions count the residues as written; N and C are the ends. Ends that are not written are not given here.

Key:
recombinant BACE1 = recombinant BACE1 (Homo sapiens, UniProt P56817); assay: In vitro BACE1 activity assay; type: biochemical
[1] = cited from earlier work
Tg2576 mice = assay: APP processing in brain; type: in vivo, mouse; conditions: Tg2576, chronic treatment, western blot 6E10, n = 6 per group
In short: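 Tg2576 females, 9 months old, given test compound at 200 μg kg−1 i.p. or PBS once daily for 10 weeks; n=6 per group for blots. Brain proteins were fractionated into TBS-soluble, TBS-X and formic acid fractions. Reduced SDS-PAGE and western blot used human APP-specific 6E10. Full-length APP and C99 were quantitated from the TBS-X fraction and sAPP from the TBS-soluble fraction. Mean±s.e.; t-tests.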

[2] = cited from earlier work; remark: listed apart in the source
5XFAD mice = assay: Serum Aβ after a single injection; type: in vivo, mouse
In short: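 Female 5XFAD mice got a single i.p. injection of test compound or PBS. Serum was drawn before and after injection. Aβ1–42 was measured by sandwich ELISA: 21F12 capture, biotinylated N-terminal detection, streptavidin-alkaline phosphatase and a fluorescent substrate. Samples were diluted twofold to fivefold. Lowest detection level was 1.6 pg ml−1, from a standard curve.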

Dutch APP mice = assay: Serum Aβ after a single injection; type: in vivo, mouse; conditions: single i.p. 200 μg kg^-1

Sequence of recombinant BACE1 (P56817 46-501, species assumed): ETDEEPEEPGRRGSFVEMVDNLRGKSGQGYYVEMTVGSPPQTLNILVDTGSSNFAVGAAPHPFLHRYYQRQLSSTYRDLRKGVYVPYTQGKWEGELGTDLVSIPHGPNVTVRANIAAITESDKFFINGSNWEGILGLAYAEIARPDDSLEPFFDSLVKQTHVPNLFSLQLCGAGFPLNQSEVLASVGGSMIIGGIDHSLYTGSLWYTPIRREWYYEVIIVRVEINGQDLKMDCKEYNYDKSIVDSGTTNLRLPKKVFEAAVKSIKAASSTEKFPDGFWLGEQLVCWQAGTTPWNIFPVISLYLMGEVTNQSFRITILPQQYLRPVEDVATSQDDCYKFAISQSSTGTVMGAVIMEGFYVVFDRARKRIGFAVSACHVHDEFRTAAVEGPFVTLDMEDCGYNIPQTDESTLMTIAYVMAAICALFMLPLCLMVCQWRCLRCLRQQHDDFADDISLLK

**Q.** Which results are given for “Pramlintide (KCNTATCATQRLANFLVHSSNNFGPILPPTNVGSNTY-NH2; disulfide 2-7; chains of the INN, looked up)”?
**A.** ability to inhibit BACE1 activity (in words) (recombinant BACE1; purified BACE1, same assay as amylin): little or no ability to inhibit BACE1 activity; aggregation (in words) [1]: does not form aggregates; level of APP fragment C99 in brain versus controls (in words) (Tg2576 mice): did not reduce C99 levels

**Q.** With “Amylin (KCNTATCATQRLANFLVHSSNNFGAILSSTNVGSNTY; not fully specified (C-terminus, bridges); cysteine pairing not given here; UniProt P10997 34-70, looked up)” as the substance, how does the “passage of the blood-brain barrier (in words)” value [2] read?
**A.** passes through the blood–brain barrier (BBB) easily

**Q.** And the “change of serum Aβ after i.c.v. versus i.p. injection (in words)” value (5XFAD mice; single i.c.v. 200 μg kg^-1 vs single i.p. 200 μg kg^-1, P=0.03)?
**A.** much greater surge of Aβ in serum than a peripheral i.p. injection

**Q.** What about the “change of serum Aβ1-42 and Aβ1-40 after one injection (in words)” value (5XFAD mice; single i.p. 200 μg kg^-1) of the same substance?
**A.** increased level of Aβ1–42 but not of Aβ1–40 in serum

**Q.** And the “dose dependence of serum Aβ1-42 change after challenge (in words)” value (5XFAD mice; single i.p. challenge, Figure 3e)?
**A.** dose dependent

**Q.** And the “inhibition of BACE1 activity” value (recombinant BACE1; purified BACE1, dose-dependent, concentration not given)?
**A.** 70%

**Q.** And the “level of APP fragment C99 in brain versus controls (in words)” value (Tg2576 mice)?
**A.** lower levels of the APP processing fragments C99

**Q.** And the “change of serum Aβ1-40 and Aβ1-42 after one injection (in words)” value (Dutch APP mice)?
**A.** provoked a surge of Aβ1–40 but not of Aβ1–42 in the blood
